Reference: ChEMBL document CHEMBL3867455, “Accelerating the discovery of antibacterial compounds using pathway-directed whole cell screening” (Bioorg Med Chem, 2016)
Positions count from the first letter of the chain named. Values after ≈ are worked out from the molar mass of the structure shown. Active and inactive are the calls of the source. The calls are words filed in the database; no cut-off is given here.

Key:
Staphylococcus aureus [1] = assay: Antibacterial activity against wild type Staphylococcus aureus Newman at 5 ug/ml after 16 to 18 hrs; type: functional
How it was run: (§1)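 S. aureus overnight cultures (Newman WT, Newman ΔtarO, SEJ1 ΔltaS, RN4220 ΔypfP) diluted 1:100 in TSB and grown to OD600 ~1. Cultures were normalized to OD600 1 and diluted 1:1000. A DMSO compound dilution series was added to give final 0–32 µg/mL. Plates were incubated at 30°C for 16–18 h, then growth was read as OD600.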

[2] = system: Staphylococcus aureus subsp. aureus str. Newman; assay: Inhibition of DltB in Taro deficient Staphylococcus aureus Newman at 5 ug/ml after 16 to 18 hrs; how it was run: as §1
[3] = system: Staphylococcus aureus subsp. aureus USA300; assay: Inhibition of DltB tn::1050 mutant in Staphylococcus aureus USA300 JE2 at 5 ug/ml after 16 to 18 hrs
[4] = system: T1, Teichoic acid D-alanyltransferase (Staphylococcus aureus), Q53662 [S175T]; assay: Inhibition of DltB S175T mutant in Staphylococcus aureus Newman up to 32 ug/ml after 16 to 18 hrs by spectrophotometric analysis; details: Staphylococcus aureus subsp. aureus str. Newman
T1 sequence (whole entry): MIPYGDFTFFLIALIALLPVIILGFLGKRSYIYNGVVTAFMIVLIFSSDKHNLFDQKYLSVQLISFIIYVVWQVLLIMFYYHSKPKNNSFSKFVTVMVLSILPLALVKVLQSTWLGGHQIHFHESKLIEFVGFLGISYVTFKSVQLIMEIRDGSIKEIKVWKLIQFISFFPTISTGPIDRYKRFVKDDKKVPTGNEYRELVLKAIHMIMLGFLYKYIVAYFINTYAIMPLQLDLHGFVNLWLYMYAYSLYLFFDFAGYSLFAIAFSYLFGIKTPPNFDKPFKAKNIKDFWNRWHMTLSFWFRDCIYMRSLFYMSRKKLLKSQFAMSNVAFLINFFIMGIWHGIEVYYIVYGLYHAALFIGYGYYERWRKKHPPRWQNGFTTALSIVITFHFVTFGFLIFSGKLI

[5] = system: T2, Teichoic acid D-alanyltransferase (Staphylococcus aureus), Q53662 [A355E]; assay: Inhibition of DltB A355E mutant in Staphylococcus aureus Newman up to 32 ug/ml after 16 to 18 hrs by spectrophotometric analysis; details: Staphylococcus aureus subsp. aureus str. Newman
T2 sequence (whole entry): T1 sequence (whole entry) with T175S, A355E
How it was run: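 Broth-dilution MIC. Overnight cultures of the parent and the resistant mutants (selected in the […] background) were diluted 1:100 and grown in TSB at 30°C to OD600 ~1. They were then normalized to OD600 1 and diluted 1:1000. Compound series were made in DMSO, with 3 µL added to 147 µL of culture for a final 0–32 µg/mL. Plates were held 16–18 h at 30°C and OD600 was read.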

Staphylococcus aureus [6] = assay: Inhibition of DltB in ltaS-deficient Staphylococcus aureus SEJ1 at 5 ug/ml after 16 to 18 hrs; how it was run: as §1
[7] = system: Staphylococcus aureus subsp. aureus RN4220; assay: Inhibition of DltB in ypfP-deficient Staphylococcus aureus RN4220 at 5 ug/ml after 16 to 18 hrs; how it was run: as §1
[8] = Cytotoxicity against African green monkey Vero cells assessed cell viability at 1.3 uM relative to control; type: toxicity, cell-based; details: chlorocebus sabaeus, read-out: Activity
[9] = system: Staphylococcus aureus subsp. aureus str. Newman; assay: Inhibition of DltB in Taro-deficient Staphylococcus aureus Newman at 1 ug/ml after 16 to 18 hrs; how it was run: as §1
[10] = Cytotoxicity against African green monkey Vero cells assessed cell viability at 2.5 uM relative to control; type: toxicity, cell-based; details: chlorocebus sabaeus, read-out: Activity
[11] = system: Staphylococcus aureus subsp. aureus RN4220; assay: Inhibition of DltB in ypfP-deficient Staphylococcus aureus RN4220 at 1 ug/ml after 16 to 18 hrs; how it was run: as §1
[12] = system: Staphylococcus aureus subsp. aureus USA300; assay: Inhibition of DltB tn::1050 mutant in Staphylococcus aureus USA300 JE2 at 1 ug/ml after 16 to 18 hrs
[13] = Cytotoxicity against African green monkey Vero cells assessed cell viability at 5 uM relative to control; type: toxicity, cell-based; details: chlorocebus sabaeus, read-out: Activity
[14] = system: Staphylococcus aureus subsp. aureus str. Newman; assay: Inhibition of DltB in Staphylococcus aureus Newman assessed as suppression of 14C-D-Ala incorporation into LTA up to 16 ug/ml preincubated for 30 mins followed by 14C-D-Ala addition after 30 mins by PAGE autoradiography
How it was run: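 S. aureus Newman overnight culture diluted 1:100 and grown in TSB at 30°C to OD600 0.6. Cells were resuspended in 0.25X TSB pH 6.0 with 200 µg/mL D-cycloserine and compound at 0–16 µg/mL (eight levels), then held 30 min at 30°C, 300 rpm. Cells were then resuspended in the same buffer with compound plus 14C-D-Ala for a further 30 min. Lysates were boiled in SDS buffer and run on 4–20% Tris-glycine PAGE, then autoradiographed for labelled LTA.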

[15] = Cytotoxicity against African green monkey Vero cells assessed cell viability at 10 uM relative to control; type: toxicity, cell-based; details: chlorocebus sabaeus, read-out: Activity
Staphylococcus aureus [16] = assay: Inhibition of DltB in ltaS-deficient Staphylococcus aureus SEJ1 at 1 ug/ml after 16 to 18 hrs; how it was run: as §1

| Structure (SMILES) | Activity (Staphylococcus aureus [1]) | inhibition [2] | inhibition [3] | MIC [4] | MIC [5] | inhibition (Staphylococcus aureus [6]) | inhibition [7] | viability at 1.3 µM [8] | inhibition [9] | viability at 2.5 µM [10] | inhibition [11] | inhibition [12] | viability at 5 µM [13] | inhibition [14] | viability at 10 µM [15] | inhibition (Staphylococcus aureus [16]) |
| --- | --- | --- | --- | --- | --- | --- | --- | --- | --- | --- | --- | --- | --- | --- | --- | --- |
| COc1cc(NS(C)(=O)=O)ccc1Nc1c2ccccc2nc2ccccc12 | Active | Active | Active | > 32 µg/mL | 2 µg/mL (≈ 5.08 µM) | Active | Active |  |  |  |  |  |  |  |  |  |
| COc1ccc(-c2csc(NC(=O)/C=C/c3cccs3)n2)c(OC)c1 |  |  |  | 0.5 µg/mL (≈ 1.34 µM) | > 32 µg/mL |  |  | 106% | Active | 106% | Active | Active | 106% | Active | 106% | Active |
